Several values for one entry are separate records, joined by “and”; a condition that tells them apart may be missing. Equal entries are not always repeated. Activity calls are given as the source filed them. The rule behind the calls is not given here.
How the values were obtained:
[1] = biological target: T1, Alpha-crystallin A chain (Homo sapiens) (UniProt P02489); experiment: Inhibition of alphaA (66 to 80 residues) crystallin peptide aggregation at peptide to ligand ratio of 0.2 to 5:1 incubated for 7 days by fluorescence aggregation assay; details: time 7.0 day
T1 sequence (whole entry): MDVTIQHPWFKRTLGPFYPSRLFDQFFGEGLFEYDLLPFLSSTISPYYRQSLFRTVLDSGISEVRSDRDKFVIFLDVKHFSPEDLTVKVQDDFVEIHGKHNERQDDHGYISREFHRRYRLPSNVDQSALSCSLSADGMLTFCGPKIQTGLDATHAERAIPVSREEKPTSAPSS
How it was run: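 5360 μM peptide in 10 mM Tris was mixed with receptor at 0.2:1 to 10:1 receptor:peptide ratios and incubated 7 days at 37 °C. Proteostat dye was added (1 μL per 10 μL sample) with positive/negative dye controls. Fluorescence was read at 25 °C. Triplicates; percent inhibition plotted vs log[concentration] to derive IC50.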

[2] = biological target: T1, Alpha-crystallin A chain (Homo sapiens); experiment: Inhibition of alphaA (66 to 80 residues) crystallin peptide aggregation assessed decrease in large fibrillar aggregation at 1:1 peptide to ligand ratio incubated for 7 days by transmission electron microscopy; details: time 7.0 day
How it was run: (§1)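 Peptide incubated with receptor at 1:1 or 5:1 ratio for 7 days at 37 °C. A 10 μL aliquot taken on day 7 was loaded onto Formvar-carbon coated 200 mesh nickel grids and allowed to absorb for 2 h. Grids were washed three times with deionized water and blotted dry. Peptide-alone control; duplicate grids per sample; imaged by TEM.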

[3] = biological target: T1, Alpha-crystallin A chain (Homo sapiens); experiment: Inhibition of alphaA (66 to 80 residues) crystallin peptide aggregation assessed as amorphous small protein aggregates at 1:1 peptide to ligand ratio incubated for 7 days by transmission electron microscopy; details: time 7.0 day; how it was run: as §1
[4] = biological target: T1, Alpha-crystallin A chain (Homo sapiens); experiment: Inhibition of alphaA (66 to 80 residues) crystallin peptide aggregation assessed as decrease in peptide-receptor complex and measured upto 2 hrs by ESI-MS analysis
How it was run: (§2)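 Peptide and host (10 mM aqueous stocks) were mixed in equal parts to 5 mM each. Mixtures were diluted in ESI buffer (50% methanol, 49% water, 1% acetic acid) and analysed by positive-mode ESI-MS, either within 2 h of mixing or after incubation for 72+ h at 37 °C followed by 100-fold dilution.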

[5] = biological target: T1, Alpha-crystallin A chain (Homo sapiens); experiment: Inhibition of alphaA (66 to 80 residues) crystallin peptide aggregation assessed as decrease in peptide-receptor complex and measured after 72 hrs by ESI-MS analysis; how it was run: as §2
[6] = Binding affinity to lysine in deuterium oxide solution assessed as change in complexation induced chemical shift at 2 mM by 1H NMR analysis
[7] = Binding affinity to arginine in deuterium oxide solution assessed as change in complexation induced chemical shift at 2 mM by 1H NMR analysis
[8] = Binding affinity to histidine in deuterium oxide solution assessed as change in complexation induced chemical shift at 2 mM by 1H NMR analysis
[9] = Binding affinity to aspartic acid in deuterium oxide solution assessed as change in complexation induced chemical shift at 2 mM by 1H NMR analysis
[10] = Binding affinity to histidine in aqueous solution assessed as association constant at 1 mM by isothermal titration calorimetry
How it was run: (§3)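 ITC at 298 K: sample cell filled with one partner at 1 mM, titrant at 15 mM in syringe, computer-automated injections. Blank titrations into plain solvent subtracted to remove heats of dilution. Data fitted to a 1:1 (one-site) binding model to give K, ΔH and ΔS.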

[11] = biological target: T1, Alpha-crystallin A chain (Homo sapiens); experiment: Binding affinity to alphaA (66 to 80 residues) crystallin peptide in aqueous solution assessed as association constant at 1 mM by isothermal titration calorimetry; how it was run: as §3
[12] = Binding affinity to histidine in aqueous solution assessed as change in enthalpy at 1 mM by isothermal titration calorimetry; how it was run: as §3
[13] = biological target: T1, Alpha-crystallin A chain (Homo sapiens); experiment: Binding affinity to alphaA (66 to 80 residues) crystallin peptide in aqueous solution assessed as change in enthalpy at 1 mM by isothermal titration calorimetry; how it was run: as §3
[14] = Binding affinity to histidine in aqueous solution assessed as change in entropy at 1 mM by isothermal titration calorimetry
How it was run: (§4)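 ITC at 298 K. The sample cell holds one partner at 1 mM and the syringe holds titrant at 15 mM, added by automated injections. Titrations were run in water and in 10 mM Tris buffer pH 7.4. Blank titrations into plain solvent were subtracted to correct for heats of dilution. The data were fitted to a 1:1 (one-site) binding model to give K, ΔH and ΔS.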

[15] = biological target: T1, Alpha-crystallin A chain (Homo sapiens); experiment: Binding affinity to alphaA (66 to 80 residues) crystallin peptide in aqueous solution assessed as change in entropy at 1 mM by isothermal titration calorimetry; how it was run: as §3
[16] = Binding affinity to histidine in aqueous solution assessed as gibbs free energy change at 1 mM by isothermal titration calorimetry; how it was run: as §3
[17] = biological target: T1, Alpha-crystallin A chain (Homo sapiens); experiment: Binding affinity to alphaA (66 to 80 residues) crystallin peptide in aqueous solution assessed as gibbs free energy change at 1 mM by isothermal titration calorimetry; how it was run: as §3
[18] = Binding affinity to aspartic acid in aqueous solution assessed as association constant at 1 mM by isothermal titration calorimetry; how it was run: as §3
[19] = Binding affinity to aspartic acid in aqueous solution assessed as change in enthalpy at 1 mM by isothermal titration calorimetry; how it was run: as §3
[20] = Binding affinity to aspartic acid in aqueous solution assessed as change in entropy at 1 mM by isothermal titration calorimetry; how it was run: as §4
[21] = Binding affinity to aspartic acid in aqueous solution assessed as gibbs free energy change at 1 mM by isothermal titration calorimetry; how it was run: as §3
[22] = biological target: T1, Alpha-crystallin A chain (Homo sapiens); experiment: Inhibition of alphaA (66 to 80 residues) crystallin peptide aggregation assessed as decrease in average diameter size distribution at 1:1 peptide to ligand ratio incubated for 7 days by dynamic light scattering (Rvb=12000+/-1500 nm); details: time 7.0 day
[23] = Binding affinity to arginine in aqueous solution assessed as association constant at 1 mM by isothermal titration calorimetry; how it was run: as §3
[24] = Binding affinity to lysine in aqueous solution assessed as association constant at 1 mM by isothermal titration calorimetry; how it was run: as §3
[25] = Binding affinity to arginine in aqueous solution assessed as change in enthalpy at 1 mM by isothermal titration calorimetry; how it was run: as §3
[26] = Binding affinity to lysine in aqueous solution assessed as change in enthalpy at 1 mM by isothermal titration calorimetry; how it was run: as §3
[27] = Binding affinity to arginine in aqueous solution assessed as change in entropy at 1 mM by isothermal titration calorimetry; how it was run: as §4
[28] = Binding affinity to lysine in aqueous solution assessed as change in entropy at 1 mM by isothermal titration calorimetry; how it was run: as §4
[29] = Binding affinity to arginine in aqueous solution assessed as gibbs free energy change at 1 mM by isothermal titration calorimetry; how it was run: as §3
[30] = Binding affinity to lysine in aqueous solution assessed as gibbs free energy change at 1 mM by isothermal titration calorimetry; how it was run: as §3

inhibition [1]	inhibition [2]	inhibition [3]	inhibition [4]	inhibition [5]	Activity [6]	Activity [7]	Activity [8]	Activity [9]	Ka [10]	Ka [11]	deltaH [12] [kcal/mol]	deltaH [13] [kcal/mol]	TdeltaS [14] [kcal/mol]	TdeltaS [15] [kcal/mol]	deltaG [16]	deltaG [17]	Activity [22] [nm]	Ka [23]	Ka [24]	SMILES	other results
Dose-Dependent Effect	Active	Active	Active	Active	Active	Active	Active	Active	14.9 10^3/M	2.4 10^3/M	-7.53	4.89	-1.84	9.48	-5.69 kcal/mol	-4.59 kcal/mol	202	–	–	OCCCCc1cc(C(CCCO)c2cc(C(CCCO)c3cc(C(CCCO)c4ccc(O)c(CNCc5ccccc5)c4O)c(O)c(CNCc4ccccc4)c3O)c(O)c(CNCc3ccccc3)c2O)c(O)c(CNCc2ccccc2)c1O (centres undefined)	Ka [18]: 7.3 10^3/M; deltaH [19]: -1 kcal/mol; TdeltaS [20]: 2.9 kcal/mol; deltaG [21]: -3.9 kcal/mol
Dose-Dependent Effect	Active	Active	inactive	inactive	Active	Active	inactive	inactive	2.94 10^3/M	1360 10^3/M	-2.59	-8.28	6.91	0.092	-9.5 kcal/mol and -9.51 kcal/mol	-8.37 kcal/mol	1920	7.27 10^3/M	5.89 10^3/M	CCCc1cc(C(CC)c2cc(C(CC)c3cc(C(CC)c4ccc(O)c(CS(=O)(=O)O)c4O)c(O)c(CS(=O)(=O)O)c3O)c(O)c(CS(=O)(=O)O)c2O)c(O)c(CS(=O)(=O)O)c1O (centres undefined)	deltaH [25]: -15.7 kcal/mol; deltaH [26]: -12.1 kcal/mol; TdeltaS [27]: -10.4 kcal/mol; TdeltaS [28]: -6.45 kcal/mol; deltaG [29]: -5.27 kcal/mol and -5.28 kcal/mol; deltaG [30]: -5.62 kcal/mol
Dose-Dependent Effect	Active	Active	inactive	inactive	Active	Active	inactive	inactive	3.44 10^3/M	380 10^3/M	-1.05	-3.23	3.75	4.38	-4.8 kcal/mol	-7.61 kcal/mol and -7.6 kcal/mol	3740	3.64 10^3/M	4.45 10^3/M	O=S(=O)(O)CCCc1cc(C(CCS(=O)(=O)O)c2cc(C(CCS(=O)(=O)O)c3cc(C(CCS(=O)(=O)O)c4ccc(O)cc4O)c(O)cc3O)c(O)cc2O)c(O)cc1O (centres undefined)	deltaH [25]: -15.2 kcal/mol; deltaH [26]: -6.74 kcal/mol; TdeltaS [27]: -10.2 kcal/mol; TdeltaS [28]: -1.76 kcal/mol; deltaG [29]: -4.9 kcal/mol; deltaG [30]: -4.98 kcal/mol and -4.97 kcal/mol

Reference: ChEMBL document CHEMBL5223067, “Functionalized resorcinarenes effectively disrupt the aggregation of αA66-80 crystallin peptide related to cataracts” (RSC Med Chem, 2021)
